Source: PubChem
CendR NRP1 mod – NRP-1/CendR interaction modulation; inhibition, % at 25 µM; 360,000 compounds, 0.85% hits; O14786; FAM-RPARPAR peptide binding to NRP-1, fluorescence polarization;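 active = inhibition or corrected inhibition above about 18%, plus a signal ratio from 0.5 to 1.5, limit read from the data, passing the limit was not always enough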
Target sequence (O14786 whole entry, looked up): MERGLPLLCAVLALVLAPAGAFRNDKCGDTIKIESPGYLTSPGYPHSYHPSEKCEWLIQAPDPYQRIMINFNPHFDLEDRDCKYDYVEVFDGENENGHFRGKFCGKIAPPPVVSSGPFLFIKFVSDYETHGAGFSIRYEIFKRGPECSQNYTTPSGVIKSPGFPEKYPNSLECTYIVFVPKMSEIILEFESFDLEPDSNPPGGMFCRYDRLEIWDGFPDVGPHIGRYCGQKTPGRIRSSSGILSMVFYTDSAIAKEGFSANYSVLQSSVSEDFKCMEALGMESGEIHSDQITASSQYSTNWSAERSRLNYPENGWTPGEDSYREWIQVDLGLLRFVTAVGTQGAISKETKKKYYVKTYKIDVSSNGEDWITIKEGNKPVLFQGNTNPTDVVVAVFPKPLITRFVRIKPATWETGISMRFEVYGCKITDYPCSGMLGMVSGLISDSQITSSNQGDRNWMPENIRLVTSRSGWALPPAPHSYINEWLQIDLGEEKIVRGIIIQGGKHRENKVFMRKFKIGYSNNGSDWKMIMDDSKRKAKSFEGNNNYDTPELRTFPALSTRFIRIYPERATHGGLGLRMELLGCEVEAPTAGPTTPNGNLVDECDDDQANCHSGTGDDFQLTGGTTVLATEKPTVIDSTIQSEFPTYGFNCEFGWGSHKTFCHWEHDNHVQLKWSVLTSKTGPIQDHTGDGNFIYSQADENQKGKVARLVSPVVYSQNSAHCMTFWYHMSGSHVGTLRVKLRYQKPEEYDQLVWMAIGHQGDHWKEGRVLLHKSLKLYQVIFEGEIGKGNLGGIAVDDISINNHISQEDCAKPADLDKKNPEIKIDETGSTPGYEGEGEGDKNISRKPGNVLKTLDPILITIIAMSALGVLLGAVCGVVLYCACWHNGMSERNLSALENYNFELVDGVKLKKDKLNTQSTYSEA
UCH37 DUB inh – inhibitors of human deubiquitinating enzyme UCH37 | Q9Y5K5 | purified proteasome/UCH37, Ub-AMC cleavage fluorescence | inhibition, % (no concentration beside the values) | 330,000 compounds, 0.33% hits;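 active = mean inhibition over replicate wells above about 20%, limit read from the data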;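 note: 0% = compound-free wells with enzyme and 100% = wells lacking proteasome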
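system = Proteasome-associated human UCH37 deubiquitinase | amount = 0.15 nM proteasome as dispensed | medium = pH 7.4 Tris-HCl (50 mM) with ovalbumin, ATP-MgCl2, DTT | incubation = 30 min preincubation with enzyme, 25 min cleavage at room temperature | detection = AMC fluorescence 355/460 nm | read-out basis = percent inhibition | controls = no-proteasome and no-compound wells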
Fh CTSL1 inh – counter-screen for PFM18AAP inhibitors: inhibitors of F. hepatica cathepsin L1. recombinant F. hepatica cathepsin L1, Z-Leu-Arg-MCA fluorescence. inhibition, % at 5.96 µM. 300,000 compounds, 0.49% hits. AID 1906;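 active = inhibition above the mean of all tested compounds plus 3 SD, set per screening campaign, cut at about 17% in these data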;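 note: 0% = plate median of test compound wells and 100% = 1 µM Z-Phe-Ala-diazomethylketone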
DAGLB inhibitor – blocks human DAGLB lipase activity; Q8NCG7; HEK293T DAGLB membrane lysate, EnzChek fluorogenic substrate; inhibition, % at 5.17 µM; 340,000 compounds, 0.059% hits; in the data active = inhibition above about 34%;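 note: 0% = enzyme with vehicle and 100% = wells lacking enzyme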
MT1-MMP act inh – inhibitors of human MT1-MMP activation. HT1080 RFP-PRO-GFP cells, GFP/RFP ratio fluorescence, overnight; percent of plate control window, DMSO zero. GFP/RFP ratio change, % at 20 µM. 360,000 compounds, 0.061% hits;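 active = GFP/RFP ratio change of at least 30% with cell ATP level not reduced by more than half and red fluorescence within 50% of control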
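Compound: 20 µM single dose, 1% DMSO / System: HT1080 RFP-PRO-GFP cells / Controls: DMSO and RFP-L50D-GFP cell wells / Read-out basis: GFP/RFP fluorescence ratio / Schedule: overnight compound exposure at 37 °C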
Starred values were filed as active, the others as inactive. Only some compounds are listed: those with a hit (about 1.5% of all), similar ones and a draw of the others.

Results for COc1ccc(-c2csc(/C(C#N)=C\c3ccc(O)c([N+](=O)[O-])c3)n2)cc1OC ?
CendR NRP1 mod: -60.4; UCH37 DUB inh: 20.8*; Fh CTSL1 inh: 0.8; DAGLB inhibitor: 11.8; MT1-MMP act inh: 5.5

Results for O=C(COc1ccc(Cl)cc1Cl)NN=Cc1cccnc1 ?
UCH37 DUB inh: 2.8

Results for CN1C(=O)[C@H]2[C@@H](/C=C/c3ccccc3)N3C(=O)CN(Cc4ccccn4)C(=O)[C@@]3(Cc3ccccc3)[C@H]2C1=O ?
CendR NRP1 mod: 28.9*; UCH37 DUB inh: 1.0; DAGLB inhibitor: 0.4; MT1-MMP act inh: -5.2

What do the screens show for `COc1ccc(C(=O)/C=C/c2ccccc2)c(O)c1`?
CendR NRP1 mod: -4.2; UCH37 DUB inh: 7.1; Fh CTSL1 inh: 22.3*; DAGLB inhibitor: -7.6; MT1-MMP act inh: 4.8

How did O=C(CSc1ccccn1)N/N=C/C=C/c1ccccc1 do in these assays?
CendR NRP1 mod: 22.2*; Fh CTSL1 inh: 4.0; DAGLB inhibitor: -1.2; MT1-MMP act inh: -2.2

What do the screens show for `CCOC(=O)c1cc(CC)sc1N=CC1=C(O)CCCC1=O`?
UCH37 DUB inh: -0.2

Results for Cc1nccn1CC(=O)NN=Cc1ccccc1O ?
UCH37 DUB inh: -45.7

How did CC(CC(=O)N1CCN(C=O)CC1)=NNC(=O)c1ccc(Br)cc1 do in these assays?
UCH37 DUB inh: 1.8

How did COc1ccc2nc(NC(=O)CN3CCN(C)CC3)sc2c1 do in these assays?
CendR NRP1 mod: -1.4; UCH37 DUB inh: 5.2; Fh CTSL1 inh: 2.5; DAGLB inhibitor: 1.7; MT1-MMP act inh: -1.1

What do the screens show for `Cc1ccn2c(c1)nc(=O)c1cc(S(=O)(=O)N3CCOCC3)ccc12`?
CendR NRP1 mod: 20.9*; UCH37 DUB inh: -342.0; Fh CTSL1 inh: 0.8; DAGLB inhibitor: 2.4; MT1-MMP act inh: -0.9

What do the screens show for `COc1ccc(C=NNc2cc(C)nc(NS(=O)(=O)c3ccc(C)cc3)n2)cc1`?
UCH37 DUB inh: 4.1

What do the screens show for `CCN(CC(=O)NCc1cccs1)C(=O)c1ccc(S(=O)(=O)N(C)c2ccccc2)cc1`?
CendR NRP1 mod: 21.4*; UCH37 DUB inh: 2.4; DAGLB inhibitor: -2.3; MT1-MMP act inh: 2.8

Results for COc1cccc(C=NNC(=O)c2cc3cc([N+](=O)[O-])ccc3s2)c1O ?
UCH37 DUB inh: 24.4*

What do the screens show for `CCOC(=O)c1sc(NN=Cc2ccc(N(C)C)cc2)nc1C`?
UCH37 DUB inh: -20.7

What do the screens show for `O=C(CCl)N(c1ccccc1)c1ccccc1`?
CendR NRP1 mod: -5.4; UCH37 DUB inh: 4.4; DAGLB inhibitor: 3.6; MT1-MMP act inh: -3.3

What do the screens show for `CCOC(=O)[C@@H]1[C@H]2COc3cc(OC)ccc3[C@H]2N2C(=O)N(c3cccc(F)c3)C(=O)[C@@]12C`?
CendR NRP1 mod: 25.3*; UCH37 DUB inh: 1.1; DAGLB inhibitor: -7.0; MT1-MMP act inh: -3.2

What do the screens show for `CN(C)C=NC(=S)Nc1ccc(Cl)cc1Cl`?
UCH37 DUB inh: 6.3

Results for O=[N+]([O-])c1ccc(NN=Cc2ccc(OCc3cccc4ccccc34)cc2)nc1 ?
UCH37 DUB inh: 4.2

Results for O=C(O)c1ccc(CSc2ccccn2)cc1 ?
CendR NRP1 mod: 9.9; UCH37 DUB inh: 3.2; Fh CTSL1 inh: 4.9; DAGLB inhibitor: 1.1; MT1-MMP act inh: 3.2

What do the screens show for `O=C(CC=NOCc1ccc(Cl)cc1Cl)c1ccccc1`?
UCH37 DUB inh: 0.0

What do the screens show for `Cn1nc([N+](=O)[O-])c(C(C#N)c2nc3ccccc3n2C)c(Cl)c1=O` (stereo not drawn)?
CendR NRP1 mod: 27.7*; UCH37 DUB inh: 5.8; Fh CTSL1 inh: -4.3; DAGLB inhibitor: 25.0; MT1-MMP act inh: -1.1

Results for N/C(COc1ncn(-c2ccccc2)n1)=N\S(=O)(=O)c1ccc(Cl)cc1Cl ?
CendR NRP1 mod: 0.1; UCH37 DUB inh: 3.0; Fh CTSL1 inh: -2.4; DAGLB inhibitor: 1.2; MT1-MMP act inh: -0.2

What do the screens show for `CC(=NNC(N)=S)c1cc(-c2ccccc2)c(-c2ccccc2)s1`?
UCH37 DUB inh: -14.6

What do the screens show for `COc1ccc(C(=O)Nc2ccc(C(=O)OCC(=O)c3cccc4ccccc34)cc2)cc1`?
CendR NRP1 mod: 32.2*; Fh CTSL1 inh: -0.4; DAGLB inhibitor: 1.1; MT1-MMP act inh: 4.9

What do the screens show for `OCCN1CCN(CC#CCn2c3ccccc3c3ccccc32)CC1`?
CendR NRP1 mod: -0.5; UCH37 DUB inh: 22.7*; Fh CTSL1 inh: -4.3; DAGLB inhibitor: 1.1; MT1-MMP act inh: 5.5

What do the screens show for `Cc1ccc(S(=O)(=O)N2CCC(=O)N(CCOC(=O)Nc3cc(C)cc(C)c3)CC2)cc1`?
CendR NRP1 mod: 13.7; UCH37 DUB inh: 0.9; Fh CTSL1 inh: -6.9; DAGLB inhibitor: 0.7; MT1-MMP act inh: 2.4

Results for NC(=O)C(c1ccc(Cl)cc1Cl)c1ncc(C(F)(F)F)cc1Cl (stereo not drawn) ?
CendR NRP1 mod: 22.6*; UCH37 DUB inh: 5.5; Fh CTSL1 inh: 2.4; DAGLB inhibitor: -2.7; MT1-MMP act inh: -3.5

Results for CC1=Nc2ccccc2N=C(NC(=O)CSC(=S)N2CCCCC2)C1c1ccccc1 (stereo not drawn) ?
CendR NRP1 mod: 36.7*; UCH37 DUB inh: 4.7; Fh CTSL1 inh: -8.1; DAGLB inhibitor: -3.1; MT1-MMP act inh: -2.3

Results for COC(=O)Nc1sc(C(=O)N(C)C)c(C)c1C(=O)OC ?
CendR NRP1 mod: 24.0*; UCH37 DUB inh: 2.2; Fh CTSL1 inh: -1.1; DAGLB inhibitor: 2.6; MT1-MMP act inh: 4.3

Results for O=C(Cn1nnc(-c2ccccc2)n1)NN=Cc1cc([N+](=O)[O-])c(Cl)cc1Cl ?
UCH37 DUB inh: 2.3

How did CCOc1ccc(NC(=O)COn2nnc3ccc(S(=O)(=O)N4CCOCC4)cc32)cc1 do in these assays?
CendR NRP1 mod: 16.7; UCH37 DUB inh: 3.1; Fh CTSL1 inh: 2.8; DAGLB inhibitor: -0.4; MT1-MMP act inh: 0.5

Results for COc1cc(-c2c(C#N)c(N)nc3[nH]c(=S)[nH]c(=O)c23)ccc1O ?
CendR NRP1 mod: 14.0; UCH37 DUB inh: 22.6*; Fh CTSL1 inh: 6.2; DAGLB inhibitor: 4.8; MT1-MMP act inh: -1.8

Results for Cc1ccc(N=CC2=C(O)CC(C)(C)CC2=O)nc1 ?
CendR NRP1 mod: 24.1*; UCH37 DUB inh: 0.7; Fh CTSL1 inh: -0.1; DAGLB inhibitor: 1.5; MT1-MMP act inh: 3.8

How did COc1cc(C(=O)Nc2cc(C)ccc2C)ccc1OCc1c(C)noc1C do in these assays?
CendR NRP1 mod: 6.7; UCH37 DUB inh: 2.2; DAGLB inhibitor: -0.2; MT1-MMP act inh: 3.4

Results for Cc1ccc(-c2nn(-c3ccccc3)cc2/C=C2\SC(=S)N(CC(=O)O)C2=O)cc1 ?
CendR NRP1 mod: -99.7; UCH37 DUB inh: 21.4*; Fh CTSL1 inh: 0.7; DAGLB inhibitor: 2.1; MT1-MMP act inh: 2.1

What do the screens show for `CCCNC(=S)Nc1ccc(CC(=O)OC)cc1`?
CendR NRP1 mod: 23.5*; UCH37 DUB inh: 2.0; Fh CTSL1 inh: -3.6; DAGLB inhibitor: 0.7; MT1-MMP act inh: -1.3

How did COc1ccc2nc(NC(=O)c3cc(S(=O)(=O)N4CCOCC4)ccc3C)sc2c1 do in these assays?
CendR NRP1 mod: 25.6*; UCH37 DUB inh: -1.7; Fh CTSL1 inh: 3.6; DAGLB inhibitor: 5.0; MT1-MMP act inh: 1.2

What do the screens show for `Cc1ccc(C(=O)Nc2ccc(C(=O)N/N=C/c3ccccn3)cc2)cc1`?
CendR NRP1 mod: -0.5; Fh CTSL1 inh: 18.8*; DAGLB inhibitor: 1.2; MT1-MMP act inh: 3.9

How did CCC(C)[C@H](NC(=O)N1CC(=O)Nc2ccccc21)C(=O)N[C@@H](Cc1c[nH]c2ccccc12)C(=O)O (stereo partly drawn) do in these assays?
CendR NRP1 mod: -0.4; UCH37 DUB inh: 4.5; Fh CTSL1 inh: 5.0; DAGLB inhibitor: 0.1; MT1-MMP act inh: -1.1
